Assay results reported in ChEMBL document CHEMBL1811898, “Discovery and structure-activity relationships of modified salicylanilides as cell permeable inhibitors of poly(ADP-ribose) glycohydrolase (PARG)” (J Med Chem, 2011).
Activity calls are given as the source filed them. The calls are words filed in the database; no cut-off is given here.

Tests used:
[1] = target: T1, NAD-dependent protein deacetylase sirtuin-1 (Homo sapiens) (UniProt Q96EB6); assay: Inhibition of SIRT1
T1 sequence (whole entry): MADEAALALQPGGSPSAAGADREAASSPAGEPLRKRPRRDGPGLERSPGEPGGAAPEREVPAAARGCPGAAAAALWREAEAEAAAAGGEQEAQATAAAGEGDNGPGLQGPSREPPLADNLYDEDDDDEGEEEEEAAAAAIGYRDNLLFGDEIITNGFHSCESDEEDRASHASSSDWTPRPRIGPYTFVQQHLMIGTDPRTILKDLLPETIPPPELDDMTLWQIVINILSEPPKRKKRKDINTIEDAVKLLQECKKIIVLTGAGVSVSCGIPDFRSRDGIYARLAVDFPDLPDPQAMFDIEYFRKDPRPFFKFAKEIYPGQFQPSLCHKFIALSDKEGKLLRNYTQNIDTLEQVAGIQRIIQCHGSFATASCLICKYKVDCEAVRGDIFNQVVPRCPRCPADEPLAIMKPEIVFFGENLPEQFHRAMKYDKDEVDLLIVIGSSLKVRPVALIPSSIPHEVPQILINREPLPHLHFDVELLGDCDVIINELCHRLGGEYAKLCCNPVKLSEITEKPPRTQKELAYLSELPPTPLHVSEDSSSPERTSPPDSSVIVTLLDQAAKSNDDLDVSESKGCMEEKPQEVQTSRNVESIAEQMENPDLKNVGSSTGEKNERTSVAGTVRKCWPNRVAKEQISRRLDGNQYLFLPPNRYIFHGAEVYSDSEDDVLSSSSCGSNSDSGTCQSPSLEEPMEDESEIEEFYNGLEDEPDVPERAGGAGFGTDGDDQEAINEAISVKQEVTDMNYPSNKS

[2] = target: Poly [ADP-ribose] polymerase 1 (Homo sapiens, UniProt P09874); assay: Inhibition of PARP-1 using [32P]-NAD+ after 15 mins
Sequence of Poly [ADP-ribose] polymerase 1 (P09874 whole entry): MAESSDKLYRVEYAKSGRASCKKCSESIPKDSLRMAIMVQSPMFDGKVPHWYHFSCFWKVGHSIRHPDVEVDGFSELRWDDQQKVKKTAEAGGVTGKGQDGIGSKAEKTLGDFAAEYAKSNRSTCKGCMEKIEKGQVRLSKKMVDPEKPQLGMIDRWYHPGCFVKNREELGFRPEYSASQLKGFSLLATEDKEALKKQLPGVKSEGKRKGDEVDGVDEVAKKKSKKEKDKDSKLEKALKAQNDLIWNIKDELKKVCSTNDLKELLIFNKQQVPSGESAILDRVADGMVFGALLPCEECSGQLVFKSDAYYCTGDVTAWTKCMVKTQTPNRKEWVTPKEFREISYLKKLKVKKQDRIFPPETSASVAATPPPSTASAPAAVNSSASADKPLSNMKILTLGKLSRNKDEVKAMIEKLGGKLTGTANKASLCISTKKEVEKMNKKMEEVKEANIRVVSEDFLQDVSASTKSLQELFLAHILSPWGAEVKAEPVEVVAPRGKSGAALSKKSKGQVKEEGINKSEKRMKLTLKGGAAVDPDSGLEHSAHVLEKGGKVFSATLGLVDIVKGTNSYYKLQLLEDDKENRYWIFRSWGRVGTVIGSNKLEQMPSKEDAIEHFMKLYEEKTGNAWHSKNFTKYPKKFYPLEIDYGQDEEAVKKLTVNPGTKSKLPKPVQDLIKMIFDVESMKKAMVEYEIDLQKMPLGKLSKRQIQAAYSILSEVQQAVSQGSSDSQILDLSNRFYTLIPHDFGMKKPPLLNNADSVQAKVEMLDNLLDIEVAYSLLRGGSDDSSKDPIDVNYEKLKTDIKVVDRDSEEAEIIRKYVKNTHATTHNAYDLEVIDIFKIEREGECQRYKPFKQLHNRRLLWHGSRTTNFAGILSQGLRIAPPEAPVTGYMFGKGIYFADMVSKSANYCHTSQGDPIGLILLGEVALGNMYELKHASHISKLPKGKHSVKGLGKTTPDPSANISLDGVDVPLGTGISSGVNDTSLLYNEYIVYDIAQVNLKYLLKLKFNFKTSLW

[3] = Inhibition of alcohol dehydrogenase
[4] = target: Poly(ADP-ribose) glycohydrolase (Homo sapiens) (UniProt Q86W56); assay: Inhibition of PARG using [alpha-32P]ADP-ribose polymers at 500 uM after 5 mins by TRAP assay
Sequence of Poly(ADP-ribose) glycohydrolase (Homo sapiens) (Q86W56 whole entry, looked up): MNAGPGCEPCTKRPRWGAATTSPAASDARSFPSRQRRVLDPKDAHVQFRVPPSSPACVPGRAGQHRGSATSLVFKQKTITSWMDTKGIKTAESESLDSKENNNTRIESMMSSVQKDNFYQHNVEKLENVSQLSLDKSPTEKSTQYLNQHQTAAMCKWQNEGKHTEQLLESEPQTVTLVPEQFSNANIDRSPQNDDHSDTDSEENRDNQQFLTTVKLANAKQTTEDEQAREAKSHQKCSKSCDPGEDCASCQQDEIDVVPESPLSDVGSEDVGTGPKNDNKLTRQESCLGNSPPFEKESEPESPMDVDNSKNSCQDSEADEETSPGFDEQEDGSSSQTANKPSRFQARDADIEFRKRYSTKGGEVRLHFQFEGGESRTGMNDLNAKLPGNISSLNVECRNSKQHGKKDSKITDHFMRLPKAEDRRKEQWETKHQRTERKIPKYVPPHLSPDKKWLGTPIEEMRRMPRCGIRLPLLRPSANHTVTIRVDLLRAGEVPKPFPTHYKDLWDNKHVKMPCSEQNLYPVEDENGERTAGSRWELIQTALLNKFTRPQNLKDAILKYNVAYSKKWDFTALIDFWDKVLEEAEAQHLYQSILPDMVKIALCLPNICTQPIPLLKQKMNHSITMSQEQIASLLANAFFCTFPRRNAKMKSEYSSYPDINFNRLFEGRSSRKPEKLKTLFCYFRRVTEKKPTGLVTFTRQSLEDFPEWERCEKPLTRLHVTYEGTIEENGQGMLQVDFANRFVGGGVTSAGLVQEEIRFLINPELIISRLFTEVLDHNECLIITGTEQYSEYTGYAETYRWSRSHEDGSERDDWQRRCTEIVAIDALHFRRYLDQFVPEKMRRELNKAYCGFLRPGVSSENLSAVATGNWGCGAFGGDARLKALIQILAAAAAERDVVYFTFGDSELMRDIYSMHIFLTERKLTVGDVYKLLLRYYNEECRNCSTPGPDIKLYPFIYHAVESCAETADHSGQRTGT

[5] = target: Poly(ADP-ribose) glycohydrolase (Homo sapiens) (UniProt Q86W56); settings: SCC-25, 1 mM
[6] = target: PARP 1, 2 and 3 (Homo sapiens) (UniProt P09874+Q9Y6F1+Q9UGN5); assay: Inhibition of PARP in human SCC25 cells assessed as inhibition of MNNG-induced NAD(H) depletion at 1 mM preincubated for 5 mins before MNNG challenge measured after 30 mins; type: cell-based; settings: SCC-25
Summary of the method: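 SCC-25 cells (90% confluent, 35 mm dishes) pretreated 5 min with compound, then 5 μg/mL MNNG for 30 min; HClO4 extraction, KOH/KH2PO4 neutralization; NAD by enzymatic cycling (alcohol dehydrogenase, phenazine ethosulfate, MTT, 37°C 30 min), A570; normalized to cell protein.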

[7] = target: Poly(ADP-ribose) glycohydrolase (Homo sapiens) (UniProt Q86W56); settings: SCC-25, 1 mM; remark: listed apart in the source
[8] = target: Poly(ADP-ribose) glycohydrolase (Homo sapiens) (UniProt Q86W56); settings: SCC-25, 1 mM; remark: listed apart in the source
[9] = target: Poly(ADP-ribose) glycohydrolase (Homo sapiens) (UniProt Q86W56); assay: Inhibition of PARG using [alpha-32P]ADP-ribose polymers up to 500 uM after 5 mins by TRAP assay
[10] = target: Poly(ADP-ribose) glycohydrolase (Homo sapiens) (UniProt Q86W56); assay: Inhibition of PARG in human SCC25 cells assessed as inhibition of MNNG-induced poly(ADP-ribose) formation at 1 mM after 20 mins by chemiluminescent ELISA; type: cell-based; settings: SCC-25
Summary of the method: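 SCC-25 cells at 90% confluence in 35 mm dishes; 5 μg/mL MNNG used to induce PAR; lysed in buffer with 1% SDS; ADP-ribose polymers quantified by chemiluminescent ELISA (kit protocol, minor changes); PAR normalized to cell count.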

[11] = Selectivity ratio of IC50 for PARP-1 to IC50 for PARG

SMILES: O=C(Nc1cccc(Cl)c1)c1cc(Cl)cc(Cl)c1O
- inhibition [1]: inactive
- IC50 [2]: 500 µM
- inhibition [3]: inactive

SMILES: O=C(Nc1ccc(Oc2ccccc2)c(Cl)c1)c1cc(Cl)cc(Cl)c1O
- inhibition [1]: inactive
- inhibition [3]: inactive

SMILES: O=C(O)c1ccccc1C(=O)Nc1ccc(Oc2ccc3ccccc3c2)c(Cl)c1
- inhibition [1]: inactive
- IC50 [2]: 66 µM
- inhibition [3]: inactive

SMILES: CN(C(=O)c1cc(Cl)cc(Cl)c1O)c1ccc(Oc2ccc3ccccc3c2)c(Cl)c1
- inhibition [1]: inactive
- inhibition [3]: inactive

SMILES: O=C(Nc1ccc(Oc2ccc3ccccc3c2)c(Cl)c1)c1ccccc1O
- inhibition [1]: inactive
- inhibition [3]: inactive

SMILES: O=C(Nc1ccccc1Cl)c1cc(Cl)cc(Cl)c1O
- inhibition [1]: inactive
- IC50 [2]: 500 µM
- inhibition [3]: inactive
- inhibition [4]: 10%

SMILES: Cc1ccc(NC(=O)c2cc(Cl)cc(Cl)c2O)cc1
- inhibition [1]: inactive
- inhibition [3]: inactive
- inhibition [4]: 10%

SMILES: O=C(Nc1ccc(Oc2ccc3ccccc3c2)c(Cl)c1)c1cc(Cl)cc(Cl)c1O
- inhibition [1]: inactive
- inhibition [5]: Active
- IC50 [2]: 120 µM
- inhibition [3]: inactive
- inhibition [6]: 40%
- inhibition [7]: Active
- inhibition [8]: Active

SMILES: Nc1ncnc2c1ncn2[C@@H]1O[C@H](CO[P@](=O)(O)O[P@@](=O)(O)OC[C@H]2NC[C@H](O)[C@@H]2O)[C@@H](O)[C@H]1O [ADENOSINE DIPHOSPHATE (HYDROXYMETHYL)PYRROLIDINEDIOL]
- IC50 [2]: > 1000 µM

SMILES: COc1c(Cl)cc(Cl)cc1C(=O)Nc1ccc(Oc2ccc3ccccc3c2)c(Cl)c1
- inhibition [1]: inactive
- inhibition [3]: inactive
- inhibition [9]: inactive

SMILES: Cc1ccccc1NC(=O)c1cc(Cl)cc(Cl)c1O
- inhibition [1]: inactive
- inhibition [3]: inactive
- inhibition [4]: 10%

SMILES: Cc1cc(NC(=O)c2cc(Cl)cc(Cl)c2O)ccc1Oc1ccc2ccccc2c1
- inhibition [1]: inactive
- inhibition [3]: inactive

SMILES: O=C(Nc1ccc(Cl)cc1)c1cc(Cl)cc(Cl)c1O
- inhibition [1]: inactive
- inhibition [3]: inactive
- inhibition [6]: Active

SMILES: NC(=O)c1cc(Cl)cc(Cl)c1O
- inhibition [1]: inactive
- inhibition [3]: inactive
- inhibition [6]: Active
- inhibition [4]: < 10%

SMILES: NC(=O)c1ccccc1 [BENZAMIDE]
- IC50 [2]: 5.4 µM
- inhibition [6]: Active
- inhibition [10]: Active

SMILES: O=C(Nc1ccc(Oc2ccc3ccccc3c2)c(Cl)c1)c1cccc(Cl)c1O
- inhibition [1]: inactive
- inhibition [3]: inactive

SMILES: Oc1c(Cl)cc(Cl)cc1/C=N/c1ccc(Oc2ccc3ccccc3c2)c(Cl)c1
- inhibition [1]: inactive
- inhibition [3]: inactive
- inhibition [9]: inactive

SMILES: Oc1c(Cl)cc(Cl)cc1CNc1ccc(Oc2ccc3ccccc3c2)c(Cl)c1
- inhibition [1]: inactive
- inhibition [3]: inactive
- inhibition [9]: inactive

SMILES: O=C(Nc1ccc(O)c(Cl)c1)c1cc(Cl)cc(Cl)c1O
- inhibition [1]: inactive
- inhibition [3]: inactive
- inhibition [4]: < 10%

SMILES: Cc1cccc(NC(=O)c2cc(Cl)cc(Cl)c2O)c1
- inhibition [1]: inactive
- inhibition [3]: inactive
- inhibition [4]: 10%

SMILES: Cc1ccc(Oc2ccc(NC(=O)c3cc(Cl)cc(Cl)c3O)cc2Cl)cc1
- inhibition [1]: inactive
- inhibition [3]: inactive

SMILES: O=C(Nc1cc(Cl)ccc1Oc1ccc2ccccc2c1Cl)c1cc(Cl)cc(Br)c1O
- inhibition [1]: inactive
- inhibition [3]: inactive

SMILES: O=C(Nc1ccc(Oc2cc3ccccc3cc2Br)c(Cl)c1)c1cc(Cl)cc(Cl)c1O
- inhibition [1]: inactive
- IC50 [2]: 123 µM
- inhibition [3]: inactive
- Ratio IC50 [11]: 15

SMILES: O=C(Nc1ccc(Oc2ccc3ccccc3c2)c(Cl)c1)c1cc(Cl)cc(Cl)c1
- inhibition [1]: inactive
- inhibition [3]: inactive
- inhibition [6]: Active
- inhibition [9]: inactive

SMILES: O=C(Nc1ccccc1)c1cc(Cl)cc(Cl)c1O
- inhibition [1]: inactive
- inhibition [3]: inactive
- inhibition [4]: < 10%

SMILES: O=C(Nc1ccc(Oc2ccc3ccccc3c2)c(C(F)(F)F)c1)c1cc(Cl)cc(Cl)c1O
- inhibition [1]: inactive
- inhibition [3]: inactive

SMILES: O=C(Nc1ccc(Oc2ccc3ccccc3c2)c(F)c1)c1cc(Cl)cc(Cl)c1O
- inhibition [1]: inactive
- inhibition [3]: inactive

SMILES: Cc1ccc(C(C)C)c(Br)c1Oc1ccc(Cl)cc1NC(=O)c1cc(Cl)cc(Br)c1O
- inhibition [1]: inactive
- IC50 [2]: 78 µM
- inhibition [3]: inactive

SMILES: O=C(Nc1ccc(Oc2ccc3ccccc3c2)cc1)c1cc(Cl)cc(Cl)c1O
- inhibition [1]: inactive
- inhibition [3]: inactive

SMILES: O=C(Nc1ccc(Oc2ccc3ccccc3c2)c(Cl)c1)c1cc(Cl)ccc1O
- inhibition [1]: inactive
- inhibition [3]: inactive
